Tests used:
[1] = Inhibition of basal ERK phosphorylation in human MALME-3M cells; type: cell-based
[2] = target: Serine/threonine-protein kinase B-raf (Homo sapiens, UniProt P15056, V600E); experiment: Inhibition of full length B-Raf V600E mutant
[3] = target: Tyrosine-protein kinase Lck (Homo sapiens) (UniProt P06239); experiment: Inhibition of LCK at 1 uM
Summary of the method: (§1)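 Kinase selectivity panel reported as percent inhibition of each kinase at a single test-compound concentration. Values are means of at least two experiments.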

[4] = target: T1, Aurora kinase A (Homo sapiens) (UniProt O14965); experiment: Inhibition of aurora A at 1 uM; summary of the method: as §1
T1 sequence (whole entry): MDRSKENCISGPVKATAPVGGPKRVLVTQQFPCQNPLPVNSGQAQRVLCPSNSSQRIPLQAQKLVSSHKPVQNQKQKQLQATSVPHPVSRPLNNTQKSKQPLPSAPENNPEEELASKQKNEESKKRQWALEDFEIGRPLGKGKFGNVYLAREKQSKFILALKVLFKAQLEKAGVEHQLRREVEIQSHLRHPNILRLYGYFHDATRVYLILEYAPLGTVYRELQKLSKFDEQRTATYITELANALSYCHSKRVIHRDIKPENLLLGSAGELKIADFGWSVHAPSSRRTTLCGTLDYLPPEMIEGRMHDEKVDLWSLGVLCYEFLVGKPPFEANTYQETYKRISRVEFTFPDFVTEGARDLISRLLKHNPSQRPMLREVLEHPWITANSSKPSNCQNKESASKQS

[5] = target: Tyrosine-protein kinase Fgr (Homo sapiens) (UniProt P09769); experiment: Inhibition of FGR at 1 uM; summary of the method: as §1
Chain of Tyrosine-protein kinase Fgr (Homo sapiens) (P09769 2-529 limits assumed): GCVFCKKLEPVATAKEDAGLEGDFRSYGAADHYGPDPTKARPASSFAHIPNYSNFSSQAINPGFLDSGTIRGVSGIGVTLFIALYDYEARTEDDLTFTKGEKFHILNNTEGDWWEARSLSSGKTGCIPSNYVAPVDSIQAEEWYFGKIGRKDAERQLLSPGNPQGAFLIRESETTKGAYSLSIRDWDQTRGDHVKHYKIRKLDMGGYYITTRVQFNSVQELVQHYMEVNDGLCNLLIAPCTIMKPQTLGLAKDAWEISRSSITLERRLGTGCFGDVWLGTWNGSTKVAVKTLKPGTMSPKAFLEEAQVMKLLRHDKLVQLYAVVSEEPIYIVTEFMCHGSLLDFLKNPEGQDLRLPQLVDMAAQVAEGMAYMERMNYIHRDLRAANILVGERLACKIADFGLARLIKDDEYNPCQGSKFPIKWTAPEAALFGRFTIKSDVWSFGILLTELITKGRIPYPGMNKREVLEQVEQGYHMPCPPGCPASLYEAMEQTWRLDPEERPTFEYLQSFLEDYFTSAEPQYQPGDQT

[6] = target: Tyrosine-protein kinase Srms (Homo sapiens) (UniProt Q9H3Y6); experiment: Inhibition of SRMS at 1 uM; summary of the method: as §1
Chain of Tyrosine-protein kinase Srms (Homo sapiens) (Q9H3Y6 whole entry): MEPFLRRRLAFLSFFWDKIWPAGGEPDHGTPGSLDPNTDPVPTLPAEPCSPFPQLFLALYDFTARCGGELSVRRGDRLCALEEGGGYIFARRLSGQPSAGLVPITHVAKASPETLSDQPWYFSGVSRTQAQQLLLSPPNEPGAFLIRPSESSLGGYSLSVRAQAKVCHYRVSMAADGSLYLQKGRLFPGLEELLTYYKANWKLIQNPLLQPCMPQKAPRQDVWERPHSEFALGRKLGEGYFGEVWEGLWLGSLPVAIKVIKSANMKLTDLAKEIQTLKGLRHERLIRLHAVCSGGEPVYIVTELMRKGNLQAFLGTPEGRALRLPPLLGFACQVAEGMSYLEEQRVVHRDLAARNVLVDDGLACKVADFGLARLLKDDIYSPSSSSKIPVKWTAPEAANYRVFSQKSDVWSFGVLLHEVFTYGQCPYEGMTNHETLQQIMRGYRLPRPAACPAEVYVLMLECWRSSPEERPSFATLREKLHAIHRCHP

[7] = target: Proto-oncogene tyrosine-protein kinase Src (Homo sapiens) (UniProt P12931); experiment: Inhibition of SRC at 1 uM; summary of the method: as §1
Chain of Proto-oncogene tyrosine-protein kinase Src (Homo sapiens) (P12931 2-536 limits assumed): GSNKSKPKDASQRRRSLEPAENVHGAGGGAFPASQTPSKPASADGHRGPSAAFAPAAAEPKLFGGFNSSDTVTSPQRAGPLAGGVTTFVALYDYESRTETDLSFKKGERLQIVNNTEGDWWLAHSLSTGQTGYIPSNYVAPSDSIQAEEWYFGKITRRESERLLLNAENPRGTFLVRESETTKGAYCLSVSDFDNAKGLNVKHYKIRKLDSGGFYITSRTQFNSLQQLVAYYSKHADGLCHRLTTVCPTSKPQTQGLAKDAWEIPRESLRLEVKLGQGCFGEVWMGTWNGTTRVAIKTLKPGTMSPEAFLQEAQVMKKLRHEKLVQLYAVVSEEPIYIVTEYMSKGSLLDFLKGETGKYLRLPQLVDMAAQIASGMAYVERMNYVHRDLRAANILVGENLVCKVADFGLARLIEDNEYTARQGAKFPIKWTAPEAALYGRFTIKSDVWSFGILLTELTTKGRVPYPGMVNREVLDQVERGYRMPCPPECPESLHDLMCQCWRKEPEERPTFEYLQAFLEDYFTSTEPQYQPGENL

[8] = target: Protein-tyrosine kinase 6 (Homo sapiens) (UniProt Q13882); experiment: Inhibition of PTK6 at 1 uM; summary of the method: as §1
Chain of Protein-tyrosine kinase 6 (Homo sapiens) (Q13882 whole entry, looked up): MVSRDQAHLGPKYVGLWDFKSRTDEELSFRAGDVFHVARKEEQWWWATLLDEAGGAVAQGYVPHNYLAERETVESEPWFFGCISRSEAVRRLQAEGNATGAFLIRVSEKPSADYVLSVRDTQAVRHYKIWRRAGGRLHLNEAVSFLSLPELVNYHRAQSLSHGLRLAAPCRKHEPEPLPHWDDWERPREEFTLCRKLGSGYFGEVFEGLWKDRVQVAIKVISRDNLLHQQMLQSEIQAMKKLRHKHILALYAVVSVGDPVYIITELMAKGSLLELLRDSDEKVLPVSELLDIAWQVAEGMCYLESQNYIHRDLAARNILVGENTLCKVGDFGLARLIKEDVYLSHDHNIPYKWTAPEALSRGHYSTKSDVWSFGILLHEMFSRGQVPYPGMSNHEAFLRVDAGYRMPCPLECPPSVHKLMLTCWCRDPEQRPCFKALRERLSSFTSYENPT

[9] = target: Receptor-type tyrosine-protein kinase FLT3 (Homo sapiens) (UniProt P36888); experiment: Inhibition of FLT3 at 1 uM; summary of the method: as §1
Chain of Receptor-type tyrosine-protein kinase FLT3 (Homo sapiens) (P36888 whole entry): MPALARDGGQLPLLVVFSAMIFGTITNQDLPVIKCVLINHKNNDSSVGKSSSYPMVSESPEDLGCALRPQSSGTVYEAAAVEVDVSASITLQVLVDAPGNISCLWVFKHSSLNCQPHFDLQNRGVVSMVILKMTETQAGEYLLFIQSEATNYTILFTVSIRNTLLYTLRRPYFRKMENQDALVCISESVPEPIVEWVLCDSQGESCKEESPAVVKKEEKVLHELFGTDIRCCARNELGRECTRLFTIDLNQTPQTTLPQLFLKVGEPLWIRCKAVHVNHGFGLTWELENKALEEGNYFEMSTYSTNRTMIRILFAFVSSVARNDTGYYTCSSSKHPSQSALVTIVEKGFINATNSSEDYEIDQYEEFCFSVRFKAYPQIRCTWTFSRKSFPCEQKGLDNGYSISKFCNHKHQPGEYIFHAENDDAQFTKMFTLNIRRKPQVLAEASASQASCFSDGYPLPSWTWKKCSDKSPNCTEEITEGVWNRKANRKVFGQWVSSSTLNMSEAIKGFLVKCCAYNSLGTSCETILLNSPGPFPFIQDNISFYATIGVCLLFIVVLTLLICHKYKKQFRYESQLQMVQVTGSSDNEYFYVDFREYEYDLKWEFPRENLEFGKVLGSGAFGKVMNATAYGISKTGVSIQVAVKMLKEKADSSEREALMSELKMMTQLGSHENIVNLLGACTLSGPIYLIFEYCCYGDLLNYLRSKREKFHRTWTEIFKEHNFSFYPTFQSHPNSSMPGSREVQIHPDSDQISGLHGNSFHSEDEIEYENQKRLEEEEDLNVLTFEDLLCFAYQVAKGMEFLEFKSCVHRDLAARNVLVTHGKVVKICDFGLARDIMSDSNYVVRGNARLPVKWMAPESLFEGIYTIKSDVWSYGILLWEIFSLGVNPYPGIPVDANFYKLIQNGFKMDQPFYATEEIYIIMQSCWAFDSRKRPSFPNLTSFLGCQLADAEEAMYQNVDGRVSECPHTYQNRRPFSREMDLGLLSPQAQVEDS

Chain of Serine/threonine-protein kinase B-raf (P15056 2-766 V600E limits assumed): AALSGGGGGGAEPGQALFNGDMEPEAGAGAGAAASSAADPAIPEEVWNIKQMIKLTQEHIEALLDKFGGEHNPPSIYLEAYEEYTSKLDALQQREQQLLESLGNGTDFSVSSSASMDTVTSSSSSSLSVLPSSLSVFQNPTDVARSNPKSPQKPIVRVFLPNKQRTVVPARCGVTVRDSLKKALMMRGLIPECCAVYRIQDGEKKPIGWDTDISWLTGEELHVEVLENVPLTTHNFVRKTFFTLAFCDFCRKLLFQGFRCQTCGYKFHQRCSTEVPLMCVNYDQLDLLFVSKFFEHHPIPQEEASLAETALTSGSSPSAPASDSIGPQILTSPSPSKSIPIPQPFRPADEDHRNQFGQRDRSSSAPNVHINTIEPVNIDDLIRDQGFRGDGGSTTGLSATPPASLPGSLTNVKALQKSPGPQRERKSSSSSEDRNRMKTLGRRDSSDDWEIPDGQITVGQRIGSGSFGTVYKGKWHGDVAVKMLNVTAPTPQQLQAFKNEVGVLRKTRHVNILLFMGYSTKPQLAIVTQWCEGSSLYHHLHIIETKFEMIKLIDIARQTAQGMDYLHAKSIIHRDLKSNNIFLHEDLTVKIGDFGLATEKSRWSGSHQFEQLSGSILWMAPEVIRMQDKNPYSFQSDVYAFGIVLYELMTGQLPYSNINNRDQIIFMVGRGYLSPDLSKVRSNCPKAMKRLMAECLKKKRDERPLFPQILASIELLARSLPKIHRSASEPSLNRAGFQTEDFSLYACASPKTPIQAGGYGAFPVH
Chain of Tyrosine-protein kinase Lck (Homo sapiens) (P06239 2-509 limits assumed): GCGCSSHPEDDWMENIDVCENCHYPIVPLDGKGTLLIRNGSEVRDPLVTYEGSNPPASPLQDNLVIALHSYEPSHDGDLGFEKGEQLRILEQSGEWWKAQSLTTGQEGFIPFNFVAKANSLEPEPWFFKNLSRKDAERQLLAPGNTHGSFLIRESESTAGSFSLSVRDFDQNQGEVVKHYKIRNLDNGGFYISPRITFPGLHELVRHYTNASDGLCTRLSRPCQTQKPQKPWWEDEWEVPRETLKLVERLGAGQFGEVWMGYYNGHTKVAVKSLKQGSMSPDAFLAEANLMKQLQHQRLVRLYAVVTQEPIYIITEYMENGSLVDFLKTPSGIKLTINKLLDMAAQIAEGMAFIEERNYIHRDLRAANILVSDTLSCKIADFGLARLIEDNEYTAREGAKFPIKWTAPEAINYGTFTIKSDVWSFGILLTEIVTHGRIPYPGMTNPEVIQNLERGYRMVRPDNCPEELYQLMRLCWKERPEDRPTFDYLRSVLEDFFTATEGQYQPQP

| IC50 [1] | IC50 [2] | SMILES | further results |
| --- | --- | --- | --- |
| 28 nM | 29 nM | CCN(C)S(=O)(=O)Nc1ccc(F)c(C(=O)Nc2cnc3[nH]nc(OC)c3c2)c1F | – |
| 190 nM | 17 nM | CCCS(=O)(=O)Nc1ccc(Cl)c(C(=O)Nc2cnc3[nH]ccc3c2)c1F | – |
| 83 nM | 0.5 nM | COc1n[nH]c2ncc(NC(=O)c3c(F)ccc(NS(=O)(=O)c4cccnc4)c3F)cc12 | – |
| 100 nM | 2.3 nM | CCCS(=O)(=O)Nc1cc(F)c(F)c(C(=O)Nc2cnc3[nH]nc(OC)c3c2)c1F | – |
| 170 nM | 120 nM | O=C(Nc1cnc2[nH]ccc2c1)c1c(F)ccc(NS(=O)(=O)N2CCCC2)c1F | – |
| 500 nM | 13 nM | COc1n[nH]c2ncc(NC(=O)c3c(F)ccc(NS(=O)(=O)NCC(F)F)c3F)cc12 | – |
| 206 nM | 8.3 nM | CCCS(=O)(=O)Nc1ccc(Cl)c(C(=O)Nc2cnc3[nH]ccc3c2)c1Cl | – |
| 830 nM | 190 nM | COc1n[nH]c2ncc(NC(=O)c3c(F)ccc(NS(=O)(=O)Cc4ccccc4)c3F)cc12 | – |
| 400 nM | 76 nM | CCCS(=O)(=O)Nc1cc(F)cc(C(=O)Nc2cnc3[nH]ccc3c2)c1F | – |
| 62 nM | 16 nM | CCCS(=O)(=O)Nc1ccc(F)c(C(=O)Nc2cnc3[nH]cc(C)c3c2)c1F | – |
| 20 nM | 1 nM | COc1n[nH]c2ncc(NC(=O)c3c(F)ccc(NS(=O)(=O)c4cc(F)ccc4F)c3F)cc12 | – |
| 260 nM | 200 nM | CN(C)S(=O)(=O)Nc1ccc(F)c(C(=O)Nc2cnc3[nH]ccc3c2)c1F | – |
| 13 nM | 1.3 nM | COc1n[nH]c2ncc(NC(=O)c3c(F)ccc(NS(=O)(=O)CCCF)c3F)cc12 | – |
| 62 nM | 25 nM | CCS(=O)(=O)Nc1ccc(F)c(C(=O)Nc2cnc3[nH]nc(OC)c3c2)c1F | – |
| 250 nM | 61 nM | CCCS(=O)(=O)Nc1ccc(Cl)c(C(=O)Nc2cnc3[nH]nc(OC)c3c2)c1 | – |
| 9.1 nM | 1.8 nM | COc1n[nH]c2ncc(NC(=O)c3c(F)ccc(NS(=O)(=O)c4ccccc4F)c3F)cc12 | – |
| 63 nM | 18 nM | COc1n[nH]c2ncc(NC(=O)c3c(F)ccc(NS(=O)(=O)N(C)C)c3F)cc12 | – |
| 200 nM | 140 nM | CC(C)CS(=O)(=O)Nc1ccc(F)c(C(=O)Nc2cnc3[nH]ccc3c2)c1F | – |
| 180 nM | 18 nM | CCNS(=O)(=O)Nc1ccc(F)c(C(=O)Nc2cnc3[nH]nc(OC)c3c2)c1F | – |
| 710 nM | 99 nM | O=C(Nc1cnc2[nH]ccc2c1)c1c(F)ccc(NS(=O)(=O)C2CC2)c1F | – |
| 180 nM | 110 nM | CCCS(=O)(=O)Nc1ccc(F)c(C(=O)Nc2cnc3[nH]nc(OC)c3c2)c1OC | – |

| IC50 [1] | IC50 [2] | SMILES | further results |
| --- | --- | --- | --- |
| 30 nM | 0.2 nM | COc1n[nH]c2ncc(NC(=O)c3c(F)ccc(NS(=O)(=O)c4cccs4)c3F)cc12 | – |
| > 10000 nM | – | COc1n[nH]c2ncc(NC(=O)c3c(F)ccc(NS(=O)(=O)c4cn(C)cn4)c3F)cc12 | – |
| – | 210 nM | CCCS(=O)(=O)Nc1ccc(F)c(C(=O)Nc2cnc3[nH]ccc3c2)c1 | – |
| 12 nM | 2.4 nM | CCCS(=O)(=O)Nc1ccc(F)c(C(=O)Nc2cnc3[nH]nc(OCC)c3c2)c1F | – |
| – | 680 nM | CCCS(=O)(=O)Nc1ccc(F)c(C(=O)Nc2cnc3[nH]ccc3c2)c1C | – |
| 350 nM | 150 nM | CCCS(=O)(=O)Nc1ccc(F)c(C(=O)Nc2cnc3[nH]nc(OC)c3c2)c1 | – |
| 340 nM | 46 nM | COc1n[nH]c2ncc(NC(=O)c3c(F)ccc(NS(=O)(=O)c4ccc(F)cc4)c3F)cc12 | – |
| 410 nM | 19 nM | CCCS(=O)(=O)Nc1cc(F)c(F)c(C(=O)Nc2cnc3[nH]ccc3c2)c1F | – |
| 20 nM | – | CCCS(=O)(=O)Nc1ccc(Cl)c(C(=O)Nc2cnc3[nH]nc(OC)c3c2)c1F | – |
| 340 nM | 400 nM | CCN(C)S(=O)(=O)Nc1ccc(F)c(C(=O)Nc2cnc3[nH]ccc3c2)c1F | – |
| 280 nM | 5.8 nM | CCCS(=O)(=O)Nc1ccc(F)c(C(=O)Nc2cnc3[nH]nc(C(F)(F)F)c3c2)c1F | – |
| 1400 nM | 170 nM | CCCS(=O)(=O)Nc1ccc(C)c(C(=O)Nc2cnc3[nH]ccc3c2)c1F | – |
| 630 nM | 110 nM | COc1n[nH]c2ncc(NC(=O)c3c(F)ccc(NS(=O)(=O)NC(C)C)c3F)cc12 | – |
| 230 nM | 29 nM | O=C(Nc1cnc2[nH]ccc2c1)c1c(F)ccc(NS(=O)(=O)CC2CC2)c1F | – |
| 18 nM | 8.6 nM | COc1n[nH]c2ncc(NC(=O)c3c(F)ccc(NS(=O)(=O)N4CCCC4)c3F)cc12 | inhibition [3]: 90%; inhibition [4]: 47%; inhibition [5]: 101%; inhibition [6]: 105%; inhibition [7]: 52%; inhibition [8]: 105%; inhibition [9]: 85% |
| – | 530 nM | CCCS(=O)(=O)Nc1ccc(F)c(C(=O)Nc2cnc3[nH]nc(OC)c3c2)c1C(F)(F)F | – |
| 76 nM | 3.5 nM | CCCS(=O)(=O)Nc1ccc(F)c(C(=O)Nc2cnc3[nH]nc(OCC4CCC4)c3c2)c1F | – |
| 38 nM | 13 nM | CCCS(=O)(=O)Nc1cccc(C(=O)Nc2cnc3[nH]nc(OC)c3c2)c1F | – |
| 230 nM | 6.2 nM | CCCS(=O)(=O)Nc1ccc(F)c(C(=O)Nc2cnc3[nH]cc(C(F)(F)F)c3c2)c1F | – |
| 28 nM | 5.3 nM | CCCS(=O)(=O)Nc1ccc(F)c(C(=O)Nc2cnc3[nH]nc(OCC(F)(F)F)c3c2)c1F | – |
| – | 2600 nM | CCCS(=O)(=O)Nc1ccc(OC)c(C(=O)Nc2cnc3[nH]nc(OC)c3c2)c1F | – |

| IC50 [1] | IC50 [2] | SMILES | further results |
| --- | --- | --- | --- |
| 170 nM | 63 nM | COc1n[nH]c2ncc(NC(=O)c3c(F)ccc(NS(=O)(=O)C4CC4)c3F)cc12 | – |
| 270 nM | 33 nM | O=C(Nc1cnc2[nH]ccc2c1)c1c(F)ccc(NS(=O)(=O)CCC(F)(F)F)c1F | – |
| 290 nM | 19 nM | CCCS(=O)(=O)Nc1ccc(F)c(C(=O)Nc2cnc3[nH]cc(CC)c3c2)c1F | – |
| 66 nM | 0.7 nM | COc1n[nH]c2ncc(NC(=O)c3c(F)ccc(NS(=O)(=O)c4ccco4)c3F)cc12 | – |
| 280 nM | 16 nM | COc1n[nH]c2ncc(NC(=O)c3c(F)ccc(NS(=O)(=O)c4ccccn4)c3F)cc12 | – |
| 17 nM | – | COc1n[nH]c2ncc(NC(=O)c3c(F)ccc(NS(=O)(=O)c4ccccc4)c3F)cc12 | – |
| 75 nM | 19 nM | O=C(Nc1cnc2[nH]ccc2c1)c1c(F)ccc(NS(=O)(=O)CCCF)c1F | – |
| 120 nM | 40 nM | CCCCS(=O)(=O)Nc1ccc(F)c(C(=O)Nc2cnc3[nH]ccc3c2)c1F | – |
| 36 nM | 1.8 nM | CCCS(=O)(=O)Nc1ccc(F)c(C(=O)Nc2cnc3[nH]nc(I)c3c2)c1F | – |
| 11 nM | 4.5 nM | COc1n[nH]c2ncc(NC(=O)c3c(F)ccc(NS(=O)(=O)CC(C)C)c3F)cc12 | – |
| 43 nM | 4.2 nM | CCCS(=O)(=O)Nc1ccc(F)c(C(=O)Nc2cnc3[nH]nc(OCC4COC4)c3c2)c1F | – |
| 2600 nM | 38 nM | O=C(Nc1cnc2[nH]ccc2c1)c1c(F)ccc(NS(=O)(=O)CC(F)(F)F)c1F | – |
| 290 nM | 87 nM | CCCS(=O)(=O)Nc1cccc(C(=O)Nc2cnc3[nH]ccc3c2)c1F | – |
| 31 nM | 17 nM | COc1n[nH]c2ncc(NC(=O)c3c(F)ccc(NS(=O)(=O)CC4CC4)c3F)cc12 | – |
| 2100 nM | 88 nM | CCCS(=O)(=O)Nc1ccc(Cl)c(C(=O)Nc2cnc3[nH]ccc3c2)c1 | – |
| 62 nM | 6.9 nM | CCCS(=O)(=O)Nc1ccc(F)c(C(=O)Nc2cnc3[nH]nc(O[C@@H]4CCOC4)c3c2)c1F | – |
| 84 nM | 9.2 nM | CCCS(=O)(=O)Nc1ccc(F)c(C(=O)Nc2cnc3[nH]nc(CC)c3c2)c1F | – |
| 40 nM | 1.4 nM | CCCS(=O)(=O)Nc1ccc(Cl)c(C(=O)Nc2cnc3[nH]nc(OC)c3c2)c1Cl | – |
| 80 nM | 7.5 nM | CCCS(=O)(=O)Nc1cc(F)cc(C(=O)Nc2cnc3[nH]nc(OC)c3c2)c1F | – |
| 60 nM | 2.2 nM | CCCS(=O)(=O)Nc1ccc(F)c(C(=O)Nc2cnc3[nH]cc(I)c3c2)c1F | – |

| SMILES | IC50 [1] | IC50 [2] | further results |
| --- | --- | --- | --- |
| CCCS(=O)(=O)Nc1ccc(F)c(C(=O)Nc2cnc3[nH]cc(Br)c3c2)c1F | 39 nM | – | – |
| CCCS(=O)(=O)Nc1ccc(F)c(C(=O)Nc2cnc3[nH]nc(Br)c3c2)c1F | 44 nM | – | – |
| CCCS(=O)(=O)Nc1ccc(F)c(C(=O)Nc2cnc3[nH]ncc3c2)c1F | 62 nM | – | – |
| CCCS(=O)(=O)Nc1ccc(F)c(C(=O)Nc2cnc3[nH]ccc3c2)c1F | 94 nM | – | – |
| CCCS(=O)(=O)Nc1ccc(F)c(C(=O)Nc2cnc3[nH]nc(OC)c3c2)c1F | 19 nM | – | inhibition [3]: 56%; inhibition [4]: 1%; inhibition [5]: 88%; inhibition [6]: 94%; inhibition [7]: 22%; inhibition [8]: 83%; inhibition [9]: 52% |
| CCCS(=O)(=O)Nc1ccc(F)c(C(=O)Nc2cnc3[nH]nc(C)c3c2)c1F | 86 nM | – | – |

— ChEMBL document CHEMBL1821716, “Pyrazolopyridine inhibitors of B-RafV600E. Part 2: structure-activity relationships” (Bioorg Med Chem Lett, 2011)
